# Laboratory results: paper PMC11319934 (PNAS Nexus, 2024)
# Bridge positions count the residues as written; N and C are the ends. Square brackets hold non-standard residues; d marks the D form. Peptide text beside a SMILES is read from it. * marks the point of attachment. X1 = CN(C)c1ccc2c(-c3ccc(C(=O)*)cc3C(=O)[O-])c3ccc(=[N+](C)C)cc-3oc2c1; R5 = C=CCCC[C@@](C)(N)C(=O)O; S5 = C=CCCC[C@](C)(N)C(=O)O
# Tests used:
# [1] = test system: M. polymorpha gemmalings (Tak-1); assay: Growth; format: in vivo, Marchantia polymorpha; details: Tak-1 gemmalings, 4 (10 µM) with OPDA (50 µM), n = 24
# Procedure, shortened: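 Tak-1 gemmalings grown 2 weeks on half-strength Gamborg's B5 with 1% agar, containing OPDA (50 µM) ± test compound (10 µM). Continuous light 50–60 µmol m-2 s-1, 22°C. Plant area measured in mm2 (n = 24). Experiment repeated three times; one-way ANOVA/Tukey's HSD, P < 0.01.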
# [2] = target: T1, His-EIL1-FLAG (Arabidopsis thaliana, UniProt Q9SLH0); assay: Fluorescence anisotropy; format: binding
# T1 sequence (Q9SLH0 201-501): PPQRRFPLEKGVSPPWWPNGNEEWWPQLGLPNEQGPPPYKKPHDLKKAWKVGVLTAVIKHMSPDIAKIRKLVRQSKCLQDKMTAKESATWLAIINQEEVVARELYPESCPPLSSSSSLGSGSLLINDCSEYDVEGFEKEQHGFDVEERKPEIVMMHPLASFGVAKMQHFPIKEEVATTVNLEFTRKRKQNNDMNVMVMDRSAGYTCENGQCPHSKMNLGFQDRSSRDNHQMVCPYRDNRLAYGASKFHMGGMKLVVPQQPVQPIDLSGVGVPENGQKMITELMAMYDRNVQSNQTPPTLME
# Procedure, shortened: (§1)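 FA titration at 25°C in 20 mM Tris-HCl pH 8.0, 200 mM NaCl, 10% glycerol, 10% cOmplete EDTA-free, with 2-mercaptoethanol (EIN3/EIL1 family). Protein added dropwise to 100 nM TMR-labelled peptide; His-EIN3-FLAG titrated 0–2 µM. Anisotropy read at ex/em 543/573.5 nm. Each point is the average of three independent measurements. Apparent Kd obtained by nonlinear curve fitting.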
# [3] = test system: A. thaliana seedlings (Col-0); assay: Root growth of A. thaliana seedlings with MeJA; format: in vivo, Arabidopsis thaliana; details: Col-0 seedlings, co-treatment 4 (10 µM) with MeJA (50 µM), n = 15
# Procedure, shortened: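 Surface-sterilized Col-0 seeds stratified 2–3 days at 4°C. Grown on half-strength MS plates (2% sucrose, 0.4% gellan gum) with MeJA (50 µM) ± test compound (10 µM), under 16 h light (75 µmol m-2 s-1)/8 h dark at 22°C. Whole-seedling root length measured (n = 15). Repeated three times; one-way ANOVA/Tukey's HSD, P < 0.01.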
# [4] = test system: His-MpMYC-Y-FLAG (MpMYC-Y(102-299)); assay: Fluorescence anisotropy; format: binding, Marchantia polymorpha; details: ratio of Kd of 1 to Kd of the peptide
# Procedure, shortened: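 FA titration of 100 nM TMR-labelled peptide with His-MpMYC-Y-FLAG (0–2 µM), added dropwise. Conditions: 25°C, 20 mM Tris-HCl pH 8.0, 200 mM NaCl, 10% glycerol, 10% cOmplete EDTA-free, no 2-mercaptoethanol (MYC family). Read at ex/em 543/573.5 nm, triplicate points. Apparent Kd from nonlinear fitting; values compared as Kd ratios.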
# [5] = test system: JA-responsive marker genes in Arabidopsis seedlings; assay: RT-qPCR of JA-responsive marker genes in A. thaliana; format: in vivo, Arabidopsis thaliana
# Procedure, shortened: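 Col-0 or mutant (e.g. myc234) seedlings grown at 22°C, 16 h light/8 h dark. At 7 days, treated in half-strength MS liquid medium with MeJA (50 µM) and/or test compound (10 µM). Exposure 2 h for AOS, OPR3, MYC2, ORA59 and 8 h for VSP2, PDF1.2, ACT. Total RNA extracted; oligo-dT-primed cDNA; RT-qPCR (n = 4). One-way ANOVA/Tukey's HSD.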
# [6] = test system: A. thaliana seedlings (Col-0); assay: Secondary metabolite quantification in A. thaliana; format: in vivo, Arabidopsis thaliana; details: Col-0 seedlings, 4 (10 µM) with MeJA (50 µM), 4 days, n = 4, LC/MS
# Procedure, shortened: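 7-day-old Col-0 seedlings treated 4 days with MeJA (50 µM) ± test compound (10 µM). Glucobrassicin (i-3ym) and p-coumaroyl agmatine accumulation quantified (n = 4). Experiment repeated three times; one-way ANOVA/Tukey's HSD, P < 0.01.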
# [7] = target: T2, His-MYC3-FLAG (His6-SUMO-MYC3(44–238)-FLAG) (Arabidopsis thaliana, UniProt Q9FIP9); assay: Fluorescence anisotropy; format: binding
# T2 sequence (Q9FIP9 44-238): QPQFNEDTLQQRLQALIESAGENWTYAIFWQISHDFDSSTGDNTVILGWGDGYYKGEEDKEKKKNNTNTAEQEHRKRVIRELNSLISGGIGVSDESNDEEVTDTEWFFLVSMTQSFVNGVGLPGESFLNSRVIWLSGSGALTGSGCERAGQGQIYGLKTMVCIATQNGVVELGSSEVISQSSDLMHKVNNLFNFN
# [8] = target: T3, His-EIN3-FLAG (His6-SUMO-EIN3(200–500)-FLAG) (Arabidopsis thaliana, UniProt O24606); assay: Fluorescence anisotropy; format: binding
# T3 sequence (O24606 200-500): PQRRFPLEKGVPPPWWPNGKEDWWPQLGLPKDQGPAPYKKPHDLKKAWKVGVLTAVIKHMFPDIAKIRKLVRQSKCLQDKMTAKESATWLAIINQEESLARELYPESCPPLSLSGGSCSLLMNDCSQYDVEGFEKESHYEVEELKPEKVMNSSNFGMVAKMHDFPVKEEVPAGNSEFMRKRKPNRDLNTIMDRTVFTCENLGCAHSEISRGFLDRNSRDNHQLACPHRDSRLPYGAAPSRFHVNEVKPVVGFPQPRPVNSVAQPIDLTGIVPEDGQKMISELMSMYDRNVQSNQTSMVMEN
# Procedure, shortened: as §1
# [9] = test system: OPDA-responsive marker genes in Marchantia gemmalings; assay: RT-qPCR of OPDA-responsive marker genes in M. polymorpha; format: in vivo, Marchantia polymorpha; details: 4 (10 µM) with OPDA (50 µM), 6 h
# [10] = target: T4, biotin-MED25^CMIDM/His-MYC3-FLAG complex (Arabidopsis thaliana, UniProt Q9FIP9); assay: AlphaLISA inhibitory assay MED25CMIDM/MYC3; format: biochemical
# T4 sequence (Q9FIP9 44-238): T2 sequence (Q9FIP9 44-238)
# Procedure, shortened: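 Competition AlphaLISA: biotin-MED25CMIDM (150 nM) with His-MYC3-FLAG (50 nM). TMR-conjugated test peptides titrated 0–3 µM to generate inhibition curves. Run in triplicate; mean and SD reported.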
smiles,measurement,setting,value
"CC[C@H](C)[C@H](NC(=O)[C@H](CCCCN)NC(=O)[C@H](CO)NC(=O)[C@@H](NC(=O)[C@]1(C)CCCC=CCCC[C@](C)(NC(=O)[C@H](CCCNC(=N)N)NC(=O)[C@H](Cc2ccccc2)NC(=O)[C@H](CO)NC(=O)[C@H](CCCNC(=N)N)NC(=O)[C@H](CCCNC(=N)N)NC(=O)[C@H](CCCNC(=N)N)NC(=O)[C@H](CC(=O)O)NC(=O)[C@H](CC(C)C)NC(=O)[C@H](Cc2ccccc2)NC(=O)[C@H](CCCCN)NC(=O)[C@H](CCC(N)=O)NC(=O)[C@H](Cc2ccccc2)NC(=O)c2ccc(-c3c4ccc(=[N+](C)C)cc-4oc4cc(N(C)C)ccc34)c(C(=O)[O-])c2)C(=O)N[C@@H]([C@@H](C)CC)C(=O)N[C@@H](CCC(N)=O)C(=O)NCC(=O)N1)[C@@H](C)CC)C(=O)N[C@@H](CC(=O)O)C(=O)N1CCC[C@H]1C(=O)N[C@@H](CCC(=O)O)C(=O)N[C@]1(C)CCCC=CCCC[C@@](C)(C(=O)N[C@@H](CC(C)C)C(=O)N[C@@H](CC(C)C)C(=O)N[C@@H](C)C(=O)N[C@@H](CO)C(=O)N[C@H](C(=O)O)[C@@H](C)O)NC(=O)[C@H](CCCCN)NC(=O)[C@H]([C@@H](C)CC)NC1=O [compound 4] (X1-FQKFLDRRRSFR[S5]IQG[S5]ISKIDPE[R5]IK[S5]LLAST-OH; staple 13-17, 25-28)",effect on OPDA growth inhibitory effects (plant area),[1],partially suppressed
same,Kd,[2],116 nM
same,effect on MeJA growth inhibitory effects (root length),[3],partially suppressed
same,fold lower Kd with MpMYC-Y than 1,[4],46 fold
same,"marker gene expression, peptide alone","[5]; 7-day-old Col-0, 4 (10 µM) alone without MeJA, 2 or 8 h",almost no effects
same,expression of ORA59 and ACT (EIN3/EIL1-marker genes),"[5]; 7-day-old Col-0, 4 (10 µM) with MeJA (50 µM), 2 or 8 h",activated
same,"MeJA-induced expression of MYC-mediated marker genes (VSP2, AOS, OPR3, MYC2)","[5]; 7-day-old Col-0, 4 (10 µM) with MeJA (50 µM), 2 or 8 h, n = 3 or 4",significantly suppressed
same,expression of PDF1.2 (EIN3/EIL1-mediated marker gene) compared with MeJA alone,"[5]; 7-day-old Col-0, 4 (10 µM) with MeJA (50 µM), 8 h",strongly activated
same,expression pattern of VSP2 and PDF1.2 on myc234 compared to MeJA alone,"[5]; MYC triple mutant myc234, 4 (10 µM) with MeJA (50 µM), 8 h, n = 4",did not significantly change
same,expression pattern of VSP2 and PDF1.2 on ein2-1 compared to MeJA alone,"[5]; ein2-1 mutant, 4 (10 µM) with MeJA (50 µM), 8 h, n = 3 or 4",did not significantly change
same,MeJA-triggered accumulation of p-coumaroyl agmatine (CouAgm) compared to MeJA alone,[6],significantly enhanced
same,"MeJA-triggered glucosinolate (glucobrassicin, i-3ym) accumulation",[6],significantly suppressed
same,Kd,[7],5 nM
same,fold lower Kd with His-MYC3-FLAG than that of 1,[7]; ratio of Kd of 1 to Kd of the peptide,42 fold
same,Kd,[8],105 nM
same,bioactivity on marker gene expression in MpMYC-Y knockout mutant mpmycy,[9],completely abolished
same,Ki,[10],71 nM
